Assay outcomes deposited in PubChem BioAssay by several laboratories.
Measles CPE = protection of cells from measles virus; Measles virus-infected cells, CPE protection, absorbance; protection (pct of control), % at 4 µM; actives 1.5% (n = 140,000); AID 841; in the data active means protection mostly above about 24%, no sharp cut-off; inactive means mostly below about 26%
Mdm2 ligase inh = blocks human Mdm2 ubiquitin ligase activity | signal enhancement, % at 5 µM | cell-based MDM2 ubiquitination luciferase reporter, 2 h; 0 = plate control, 100 = twice control, blank-subtracted | Q00987 | actives 0.11% (n = 210,000);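 active means signal enhancement of 30% or more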;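 further: luminescence tracks abundance of the self-degrading MDM2-luciferase fusion protein; higher signal means inhibition of MDM2 E3 ligase activity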
Target sequence (Q00987 whole entry, looked up, the tested form may be a part): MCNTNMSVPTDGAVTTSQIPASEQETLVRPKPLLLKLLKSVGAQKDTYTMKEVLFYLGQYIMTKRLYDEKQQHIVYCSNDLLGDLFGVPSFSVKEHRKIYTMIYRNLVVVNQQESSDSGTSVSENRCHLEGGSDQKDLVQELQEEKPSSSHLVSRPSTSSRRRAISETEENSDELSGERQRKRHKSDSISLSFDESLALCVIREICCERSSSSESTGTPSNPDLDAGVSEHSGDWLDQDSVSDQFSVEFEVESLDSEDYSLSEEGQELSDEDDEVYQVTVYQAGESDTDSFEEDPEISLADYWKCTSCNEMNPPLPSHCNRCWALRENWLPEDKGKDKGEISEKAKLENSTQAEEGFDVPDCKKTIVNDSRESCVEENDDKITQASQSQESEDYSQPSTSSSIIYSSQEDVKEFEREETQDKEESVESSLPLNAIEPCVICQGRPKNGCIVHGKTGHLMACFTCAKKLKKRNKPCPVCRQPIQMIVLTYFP
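Test system: mammalian cells stably expressing self-ubiquitinating, self-degrading MDM2 E3–luciferase fusion; Amount: 2000 cells in each well; Medium: DMEM; Schedule: 4 h settle plus 2 h compound, 37 °C; Technique: SteadyLite luciferase luminescence after 15 min room-temperature reagent incubation; Benchmarks: plate control and blank wells.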
BB579 growth dn = reduces growth of yeast BB579 in restrictive medium; S. cerevisiae BB579 growth, OD615, 48 h; inhibition, % at 10 µM; actives 0.51% (n = 140,000); AID 804;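 active means inhibition above a set limit, 3 SD over the mean compound inhibition, cut at about 44% in these data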
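Assay system: S. cerevisiae DeaD strain BB579 yeast. Medium: CSMM-D restrictive synthetic medium containing dextrose (glucose). Times: 4 h cell preincubation, 48 h compound exposure, 30 °C humidified. Signal: OD615 turbidity measurement. Benchmarks: positive control amphotericin B 10 µg/mL.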
RAM network inh = inhibitors of the yeast RAM network | S. cerevisiae dse1pr::URA3 reporter, 5-FOA growth OD615, 2 d; analog-sensitive cbk1-as2 kinase mutant strain | actives 1.8% (n = 190,000) | inhibition, % at 50 µM;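 active means inhibition above a set limit, 3 SD over mean compound inhibition, cut at about 8.4% in these data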;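 further: 0% = DMSO-only wells with no growth and 100% = 10 µM 1-NA-PP1 full growth; inhibition rescues growth on 5-FOA so higher OD means more RAM inhibition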
Insulin prom inh = TRM-6 insulin promoter activity inhibition; actives 0.9% (n = 130,000); inhibition, % at 2 µM; TRM-6 cells (human fetal islet line), insulin promoter-eGFP reporter, imaging; reporter expression induced with tamoxifen;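 active means inhibition above the mean plus 3 SD, with well images judged a real hit on visual review, cut at about 60% in these data, passing the limit was not always enough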
Yeast life ext = extends the lifespan of yeast; actives 0.68% (n = 130,000); S. cerevisiae growth with nicotinamide, OD615; deaD strain in restrictive glucose medium; inhibition of the nicotinamide effect, % at 10 µM;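 active means inhibition above a set limit, placed 3 SD over the median of all compounds, cut at about 26% in these data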;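 further: 0% = nicotinamide-treated wells and 100% = cells grown without nicotinamide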
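Material: Modified budding yeast, DeaD strain | Medium: Restrictive glucose medium | Probe or stimulus: 1.5 mM nicotinamide | Dosing: Single dose 10 µM compound, 0.25% DMSO | Times: 48 h at 30 °C | Technique: OD615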
Active calls of the source: *. Shown are actives, neighbours in structure and some others; about 4% of the full set was active somewhere.

How did CC(=O)Nc1ccc(NC(=O)CCC(=O)OCC(=O)c2cccc([N+](=O)[O-])c2)cc1 do in these assays?
Mdm2 ligase inh: -6; RAM network inh: 1

How did CSCCC(=O)Nc1nc(-c2ccccn2)cs1 do in these assays?
Mdm2 ligase inh: 6; RAM network inh: 2; Insulin prom inh: -36

What do the screens show for `O=C(CSc1nnc(-c2ccco2)c(-c2ccco2)n1)c1ccccc1`?
Mdm2 ligase inh: -23; RAM network inh: 10*; Insulin prom inh: -26

What do the screens show for `O=C(c1c[nH]c(C(=O)C(Cl)(Cl)Cl)c1)c1ccccc1Cl`?
Measles CPE: 6; Mdm2 ligase inh: 8; BB579 growth dn: 67*; RAM network inh: -1; Yeast life ext: 90*

What do the screens show for `CCCCCCNCc1c(F)cccc1Cl`?
Measles CPE: 57*; Mdm2 ligase inh: -9; BB579 growth dn: -8; RAM network inh: 1; Insulin prom inh: 9; Yeast life ext: 5

How did O=C(OCC(=O)N1CCN(C(=O)c2ccco2)CC1)c1cc(-c2ccc(Cl)c(Cl)c2Cl)nc2ccccc12 do in these assays?
Measles CPE: 17; Mdm2 ligase inh: -6; BB579 growth dn: -52; RAM network inh: 9.5*; Insulin prom inh: -22; Yeast life ext: -6

How did CCCOC(=O)c1ccc(Oc2c(-c3ccc(OC)cc3O)n[nH]c2C)cc1 do in these assays?
Measles CPE: -1; Mdm2 ligase inh: -5; BB579 growth dn: -41; RAM network inh: 10*; Insulin prom inh: 33; Yeast life ext: -24

What do the screens show for `Cc1nn(Cc2ccc(Cl)cc2)c(C)c1NC(=O)CCCn1nc([N+](=O)[O-])c(Cl)c1C`?
Measles CPE: 6; Mdm2 ligase inh: 13; BB579 growth dn: -22; RAM network inh: 1; Insulin prom inh: 7; Yeast life ext: -2

What do the screens show for `CC(=O)Nc1ccc(-c2nnc(SCc3c(C)cc(C)cc3C)n2C)cc1`?
Measles CPE: 10; Mdm2 ligase inh: -4; BB579 growth dn: -3; RAM network inh: 8.5*; Yeast life ext: -3

What do the screens show for `O=S(=O)(N/N=C\c1ccc(-c2ccccc2Cl)o1)c1ccccc1`?
Measles CPE: 8; Mdm2 ligase inh: -13; BB579 growth dn: -44; RAM network inh: 10*; Insulin prom inh: -63

How did Cc1ccc(C(=O)N/C(=C\c2cccc([N+](=O)[O-])c2)C(=O)OCN2C(=O)c3ccccc3C2=O)cc1 do in these assays?
Measles CPE: 20; Mdm2 ligase inh: -4; BB579 growth dn: -22; RAM network inh: 2; Insulin prom inh: 41; Yeast life ext: -1

Results for Cc1ccc(S(=O)(=O)c2c(C)nn(-c3ccccc3)c2OC(=O)c2ccc(Br)o2)cc1 ?
Measles CPE: 8; Mdm2 ligase inh: -1; BB579 growth dn: -22; RAM network inh: 2; Insulin prom inh: -29; Yeast life ext: 3

Results for CC1(C)Cc2ccccc2C(N/N=C/c2ccc(Cl)cc2)=N1 ?
Measles CPE: 1; Mdm2 ligase inh: -4; BB579 growth dn: -46; RAM network inh: 1; Yeast life ext: -2

What do the screens show for `O=C(O)c1cc2c([nH]c1=O)CCCC2`?
Measles CPE: 20; Mdm2 ligase inh: -17; BB579 growth dn: -30; RAM network inh: 2; Insulin prom inh: 48; Yeast life ext: -10

How did CCOC(=O)N1CCC(N2C(=O)c3ccccc3C2Nc2ccc(S(=O)(=O)N(CC)CC)cc2)CC1 (stereo not drawn) do in these assays?
Mdm2 ligase inh: -19; RAM network inh: 2

Results for CCN(CC)S(=O)(=O)c1cc(NS(=O)(=O)c2cccc(Cl)c2Cl)ccc1C ?
Measles CPE: 7; Mdm2 ligase inh: -3; BB579 growth dn: -25; RAM network inh: 10*; Insulin prom inh: 3; Yeast life ext: 20

What do the screens show for `Cc1ccccc1Cn1nc(C)c(NC(=O)c2sc3ccccc3c2Cl)c1C`?
Measles CPE: 64*; Mdm2 ligase inh: -13; BB579 growth dn: -34; RAM network inh: 3; Yeast life ext: -8

What do the screens show for `Cc1cc(C(C)(C)C)oc1C(=O)N(CC(=O)NC1CCCC1)Cc1ccccc1`?
Measles CPE: 12; Mdm2 ligase inh: -22; BB579 growth dn: -31; RAM network inh: 3; Yeast life ext: 5

What do the screens show for `O=C(Nc1ccc(OC(F)F)c(Cl)c1)C(c1ccccc1)c1ccccc1`?
Measles CPE: 6; Mdm2 ligase inh: -16; BB579 growth dn: -25; RAM network inh: 9.6*; Yeast life ext: 2

What do the screens show for `COc1ccc(/C=N/NC(N)=S)cc1OC(=O)c1cccc2ccccc12`?
Measles CPE: 2; Mdm2 ligase inh: -19; BB579 growth dn: -33; RAM network inh: 5; Insulin prom inh: -57; Yeast life ext: -9

What do the screens show for `Cc1ccccc1Nc1nc(CSc2nnnn2-c2ccccc2)cs1`?
Measles CPE: 10; Mdm2 ligase inh: -1; BB579 growth dn: -55; RAM network inh: 2; Insulin prom inh: 69*; Yeast life ext: -17

How did CN(C)c1ccc([C@@H]2[C@@H]([N+](=O)[O-])[C@H]3C=Cc4ccccc4N3[C@H]2C(=O)c2ccc(Cl)cc2)cc1 do in these assays?
Measles CPE: 6; Mdm2 ligase inh: -12; BB579 growth dn: -9; RAM network inh: 2; Yeast life ext: 32*

Results for CCOC(=O)C1=C(C)N=c2s/c(=C\c3ccncc3)c(=O)n2C1c1ccc2c(c1)OCO2 (stereo not drawn) ?
Measles CPE: 6; Mdm2 ligase inh: 0; BB579 growth dn: -30; RAM network inh: 2; Insulin prom inh: 0; Yeast life ext: 10

What do the screens show for `COC(=O)c1sc2ncccc2c1OCc1cccc(Cl)c1`?
Measles CPE: 17; Mdm2 ligase inh: -7; BB579 growth dn: -27; RAM network inh: 9.6*; Insulin prom inh: 17; Yeast life ext: -17

How did CCOC(=O)C(=NC(C)CC)NNc1ccc(Br)cc1 (stereo not drawn) do in these assays?
Measles CPE: 10; Mdm2 ligase inh: -10; BB579 growth dn: 93*; RAM network inh: 0; Insulin prom inh: 25; Yeast life ext: -7

What do the screens show for `S=C(NCc1ccc(Cl)cc1Cl)NC1CCCCC1`?
Measles CPE: 4; Mdm2 ligase inh: -1; BB579 growth dn: 71*; RAM network inh: 8; Insulin prom inh: -50; Yeast life ext: 4

What do the screens show for `CC1c2ccsc2CCN1S(=O)(=O)c1cccs1` (stereo not drawn)?
Mdm2 ligase inh: -9

Results for Cc1noc(C)c1COC(=O)CNC(=O)c1ccc(Cl)cc1 ?
Mdm2 ligase inh: -20; RAM network inh: 0; Insulin prom inh: 14
